Results from ChEMBL document CHEMBL4017460, “A Tobramycin Vector Enhances Synergy and Efficacy of Efflux Pump Inhibitors against Multidrug-Resistant Gram-Negative Bacteria” (J Med Chem, 2017).
Values after ≈ are worked out from the molar mass of the structure shown. Active and inactive are the calls of the source. The rule behind the calls is not given here.

Tests used:
Klebsiella pneumoniae [1] = assay: Antibacterial activity against Klebsiella pneumoniae isolate 116381 after 18 to 24 hrs by microbroth dilution assay; assay type: functional
How it was run: (§1)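 Checkerboard in MHB: antibiotic 2-fold diluted along one axis, test agent 2-fold diluted along the other. Overnight culture standardized to 0.5 McFarland in saline, diluted 1:50 in MHB, added to wells, incubated 37 °C for 18 h. MIC is the lowest concentration with no growth. FIC = MIC in combination / MIC alone; FIC index = sum of both FICs.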

[2] = system: Pseudomonas aeruginosa PAO1; assay: Inhibition of RND efflux pump in Pseudomonas aeruginosa PAO1 assessed as increase in tetracycline uptake measured at 1 min interval for 30 mins by fluorescence assay
How it was run: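 Tetracycline uptake assay in P. aeruginosa PAO1: enhancement of tetracycline fluorescence as it enters cells, monitored with compound present at several concentrations.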

Pseudomonas aeruginosa [3] = assay: Inhibition of RND efflux pump in Pseudomonas aeruginosa isolate 100036 assessed as potentiation of minocycline-induced antibacterial activity by measuring fold reduction in minocycline MIC at 8 ug/ml after 18 to 24 hrs by microbroth dilution assay
How it was run: as §1, with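 “broth microdilution:” for “in MHB:”, “adjuvant” for “test agent”, “wells,” for “wells, incubated”, “FICI” for “FIC index”, “the two FICs; FICI ≤0.5 is synergy.” for “both FICs.”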

Pseudomonas aeruginosa [4] = assay: Inhibition of RND efflux pump in Pseudomonas aeruginosa isolate P260-97103 assessed as potentiation of minocycline-induced antibacterial activity by measuring minocycline MIC at 0.25 times antibacterial MIC after 18 to 24 hrs by microbroth dilution assay (reference value: 8 to 16 ug/ml)
How it was run: as §1, with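 “broth microdilution:” for “in MHB:”, “adjuvant” for “test agent”, “wells,” for “wells, incubated”, “FICI” for “FIC index”, “the two FICs; FICI ≤0.5 is synergy.” for “both FICs.”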

[5] = system: Pseudomonas aeruginosa PAO1; assay: Inhibition of RND efflux pump in Pseudomonas aeruginosa PAO1 assessed as potentiation of tigecycline-induced antibacterial activity by measuring fold reduction in tigecycline MIC at 8 ug/ml after 18 to 24 hrs by microbroth dilution assay relative to tigecycline alone
How it was run: as §1, with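 “broth microdilution:” for “in MHB:”, “adjuvant” for “test agent”, “wells,” for “wells, incubated”, “FICI” for “FIC index”, “the two FICs; FICI ≤0.5 is synergy.” for “both FICs.”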

Pseudomonas aeruginosa [6] = assay: Potentiation of minocycline-induced antibacterial activity against mexAB-oprM deficient Pseudomonas aeruginosa PAO200 after 18 to 24 hrs by microbroth dilution assay; assay type: functional
Pseudomonas aeruginosa [7] = assay: Antibacterial activity against Pseudomonas aeruginosa isolate 100036 after 18 to 24 hrs by microbroth dilution assay; assay type: functional; how it was run: as §1
Klebsiella pneumoniae [8] = assay: Inhibition of RND efflux pump in Klebsiella pneumoniae isolate 116381 assessed as potentiation of minocycline-induced antibacterial activity by measuring fold reduction in minocycline MIC at 8 ug/ml after 18 to 24 hrs by microbroth dilution assay
How it was run: (§2)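 Absolute minocycline MIC taken from checkerboard broth dilution with a fixed 8 μg/mL adjuvant. Inoculum was a 0.5 McFarland saline suspension diluted 1:50 in MHB, incubated 37 °C for 18 h. MIC is the lowest concentration with no growth.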

Pseudomonas aeruginosa [9] = assay: Inhibition of RND efflux pump in Pseudomonas aeruginosa isolate 101885 assessed as potentiation of minocycline-induced antibacterial activity by measuring fold reduction in minocycline MIC at 8 ug/ml after 18 to 24 hrs by microbroth dilution assay
How it was run: as §1, with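 “broth microdilution:” for “in MHB:”, “adjuvant” for “test agent”, “wells,” for “wells, incubated”, “FICI” for “FIC index”, “the two FICs; FICI ≤0.5 is synergy.” for “both FICs.”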

[10] = system: Pseudomonas aeruginosa PAO1; assay: Inhibition of RND efflux pump in Pseudomonas aeruginosa PAO1 assessed as potentiation of trimethoprim-induced antibacterial activity […] by microbroth dilution assay
Pseudomonas aeruginosa [11] = assay: Induction of outer membrane permeabilization in Pseudomonas aeruginosa PAO1 assessed as increase in NPN uptake up to 100 secs by fluorescence assay; assay type: functional
How it was run: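 Outer membrane permeabilization in PAO1 cells, read as accumulation of 1-N-phenylnaphthylamine (NPN) by fluorescence over a range of compound concentrations. Triton X-100 (1%) and EDTA (10 mM) served as positive controls.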

Pseudomonas aeruginosa [12] = assay: Inhibition of RND efflux pump in Pseudomonas aeruginosa isolate 101885 assessed as potentiation of minocycline-induced antibacterial activity at 8 ug/ml after 18 to 24 hrs by checker board assay; how it was run: as §1
Pseudomonas aeruginosa [13] = assay: Antibacterial activity against Pseudomonas aeruginosa isolate P262-101856 after 18 to 24 hrs by microbroth dilution assay; assay type: functional
How it was run: as §1, with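 “broth microdilution:” for “in MHB:”, “adjuvant” for “test agent”, “wells,” for “wells, incubated”, “FICI” for “FIC index”, “the two FICs; FICI ≤0.5 is synergy.” for “both FICs.”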

Pseudomonas aeruginosa [14] = assay: Inhibition of RND efflux pump in Pseudomonas aeruginosa isolate P262-101856 assessed as potentiation of minocycline-induced antibacterial activity by measuring fold reduction in minocycline MIC at 8 ug/ml after 18 to 24 hrs by microbroth dilution assay
How it was run: as §1, with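 “broth microdilution:” for “in MHB:”, “adjuvant” for “test agent”, “wells,” for “wells, incubated”, “FICI” for “FIC index”, “the two FICs; FICI ≤0.5 is synergy.” for “both FICs.”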

Pseudomonas aeruginosa [15] = assay: Antibacterial activity against Pseudomonas aeruginosa isolate P264-104354 after 18 to 24 hrs by microbroth dilution assay; assay type: functional; how it was run: as §1
Pseudomonas aeruginosa [16] = assay: Inhibition of RND efflux pump in Pseudomonas aeruginosa isolate P259-96918 assessed as potentiation of minocycline-induced antibacterial activity by measuring fold reduction in minocycline MIC at 8 ug/ml after 18 to 24 hrs by microbroth dilution assay
How it was run: as §1, with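 “broth microdilution:” for “in MHB:”, “adjuvant” for “test agent”, “wells,” for “wells, incubated”, “FICI” for “FIC index”, “the two FICs; FICI ≤0.5 is synergy.” for “both FICs.”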

Pseudomonas aeruginosa [17] = assay: Inhibition of RND efflux pump in Pseudomonas aeruginosa isolate P262-101856 assessed as potentiation of minocycline-induced antibacterial activity by measuring minocycline MIC at 8 ug/ml after 18 to 24 hrs by microbroth dilution assay (reference value: 128 to 256 ug/ml); how it was run: as §2
Pseudomonas aeruginosa [18] = assay: Antibacterial activity against colistin-resistant Pseudomonas aeruginosa isolate 91433 after 18 to 24 hrs by microbroth dilution assay; assay type: functional
How it was run: as §1, with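 “broth microdilution:” for “in MHB:”, “adjuvant” for “test agent”, “wells,” for “wells, incubated”, “FICI” for “FIC index”, “the two FICs; FICI ≤0.5 is synergy.” for “both FICs.”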

[19] = system: Pseudomonas aeruginosa PAO1; assay: Inhibition of RND efflux pump in Pseudomonas aeruginosa PAO1 assessed as potentiation of novobiocin-induced antibacterial activity […] by microbroth dilution assay
[20] = system: Pseudomonas aeruginosa PAO1; assay: Inhibition of RND efflux pump in Pseudomonas aeruginosa PAO1 assessed as potentiation of minocycline-induced antibacterial activity by measuring minocycline MIC at 8 ug/ml after 18 to 24 hrs by microbroth dilution assay (reference value: 8 ug/ml); how it was run: as §2
Pseudomonas aeruginosa [21] = assay: Inhibition of RND efflux pump in colistin-resistant Pseudomonas aeruginosa isolate 101243 assessed as potentiation of minocycline-induced antibacterial activity by measuring fold reduction in minocycline MIC at 8 ug/ml after 18 to 24 hrs by microbroth dilution assay
How it was run: as §1, with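 “broth microdilution:” for “in MHB:”, “adjuvant” for “test agent”, “wells,” for “wells, incubated”, “FICI” for “FIC index”, “the two FICs; FICI ≤0.5 is synergy.” for “both FICs.”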

Enterobacter cloacae [22] = assay: Inhibition of RND efflux pump in Enterobacter cloacae isolate 117029 assessed as potentiation of minocycline-induced antibacterial activity by measuring fold reduction in minocycline MIC at 8 ug/ml after 18 to 24 hrs by microbroth dilution assay; how it was run: as §2
Pseudomonas aeruginosa [23] = assay: Inhibition of RND efflux pump in Pseudomonas aeruginosa isolate P259-96918 assessed as potentiation of minocycline-induced antibacterial activity at 8 ug/ml after 18 to 24 hrs by checker board assay; how it was run: as §1
Enterobacter cloacae [24] = assay: Inhibition of RND efflux pump in Enterobacter cloacae isolate 117029 assessed as potentiation of minocycline-induced antibacterial activity by measuring minocycline MIC at 8 ug/ml after 18 to 24 hrs by microbroth dilution assay (reference value: 128 to 256 ug/ml); how it was run: as §2
Pseudomonas aeruginosa [25] = assay: Reduction in flagellum-dependant motility in Pseudomonas aeruginosa PAO1 at sub MIC after 20 hrs in presence of minocycline by swimming motility test; assay type: functional
[26] = system: Pseudomonas aeruginosa PAO1; assay: Inhibition of RND efflux pump in Pseudomonas aeruginosa PAO1 assessed as potentiation of tobramycin-induced antibacterial activity after 18 to 24 hrs by checker board assay; how it was run: as §1
Pseudomonas aeruginosa [27] = assay: Antibacterial activity against colistin-resistant Pseudomonas aeruginosa isolate 101243 after 18 to 24 hrs by microbroth dilution assay; assay type: functional
How it was run: as §1, with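 “broth microdilution:” for “in MHB:”, “adjuvant” for “test agent”, “wells,” for “wells, incubated”, “FICI” for “FIC index”, “the two FICs; FICI ≤0.5 is synergy.” for “both FICs.”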

Row | Structure (SMILES) | MIC (Klebsiella pneumoniae [1]) | inhibition [2] | fold change (FC) (Pseudomonas aeruginosa [3]) | MIC (Pseudomonas aeruginosa [4]) | fold change (FC) [5] | Activity (Pseudomonas aeruginosa [6]) | MIC (Pseudomonas aeruginosa [7]) | fold change (FC) (Klebsiella pneumoniae [8]) | fold change (FC) (Pseudomonas aeruginosa [9]) | fractional inhibitory concentration index (FICI) [10] | Activity (Pseudomonas aeruginosa [11]) | fractional inhibitory concentration index (FICI) (Pseudomonas aeruginosa [12]) | MIC (Pseudomonas aeruginosa [13]) | fold change (FC) (Pseudomonas aeruginosa [14]) | MIC (Pseudomonas aeruginosa [15]) | fold change (FC) (Pseudomonas aeruginosa [16]) | MIC (Pseudomonas aeruginosa [17]) | MIC (Pseudomonas aeruginosa [18]) | fractional inhibitory concentration index (FICI) [19] | MIC [20] | also measured
1 | Cl.Cl.Cl.Cl.Cl.Cl.NC[C@H]1O[C@H](O[C@H]2[C@H](OCCCCCCCCCCCCN3CC[C@@H](c4ccc(F)cc4)[C@H](COc4ccc5c(c4)OCO5)C3)[C@@H](O[C@H]3O[C@H](CO)[C@@H](O)[C@H](N)[C@H]3O)[C@H](N)C[C@@H]2N)[C@H](N)C[C@@H]1O | > 32 µg/mL | Dose-dependent effect | 8 to 256 | < 1 µg/mL | 8 to 64 | inactive | 64 µg/mL | 4 to 256 | 8 to 256 | < 0.1 | Dose-dependent effect | 0.13 | 32 µg/mL | 8 to 256 | 64 µg/mL | 8 to 256 | 1 µg/mL | 32 µg/mL | < 0.1 | 0.25 µg/mL | fold change (FC) (Pseudomonas aeruginosa [21]): 8 to 256; fold change (FC) (Enterobacter cloacae [22]): 4 to 256; fractional inhibitory concentration index (FICI) (Pseudomonas aeruginosa [23]): 0.02; MIC (Enterobacter cloacae [24]): 4 µg/mL; Activity (Pseudomonas aeruginosa [25]): Active; fractional inhibitory concentration index (FICI) [26]: > 1.5; MIC (Pseudomonas aeruginosa [27]): 32 µg/mL
2 | NC[C@H]1C[C@H](C(=O)N[C@H](CCc2ccccc2)C(=O)Nc2ccc3ccccc3c2)N(CCCCCCCCCCCCO[C@@H]2[C@@H](O[C@H]3O[C@H](CO)[C@@H](O)[C@H](N)[C@H]3O)[C@H](N)C[C@H](N)[C@H]2O[C@H]2O[C@H](CN)[C@@H](O)C[C@H]2N)C1 | > 32 µg/mL | Dose-dependent effect | 8 to 256 | 0.5 µg/mL | 8 to 64 | inactive | 32 µg/mL (≈ 30.1 µM) | 4 to 256 | 8 to 256 | < 0.1 | Dose-dependent effect | 0.13 | 32 µg/mL (≈ 30.1 µM) | 8 to 256 | 8 µg/mL (≈ 7.52 µM) | 8 to 256 | < 1 µg/mL | 8 µg/mL (≈ 7.52 µM) | < 0.1 | 0.12 µg/mL | fold change (FC) (Pseudomonas aeruginosa [21]): 8 to 256; fold change (FC) (Enterobacter cloacae [22]): 4 to 256; fractional inhibitory concentration index (FICI) (Pseudomonas aeruginosa [23]): 0.03; MIC (Enterobacter cloacae [24]): 1 µg/mL; Activity (Pseudomonas aeruginosa [25]): Active; fractional inhibitory concentration index (FICI) [26]: > 1.5; MIC (Pseudomonas aeruginosa [27]): 16 µg/mL (≈ 15 µM)
3 | Cl.Cl.Cl.Cl.Cl.Cl.Cl.NC[C@H]1O[C@H](O[C@H]2[C@H](OCCCCCCCCCCCCN3CCN(Cc4cccc5ccccc45)CC3)[C@@H](O[C@H]3O[C@H](CO)[C@@H](O)[C@H](N)[C@H]3O)[C@H](N)C[C@@H]2N)[C@H](N)C[C@@H]1O | > 32 µg/mL | Dose-dependent effect | 8 to 256 | 0.5 µg/mL | 8 to 64 | inactive | 256 µg/mL | 4 to 256 | 8 to 256 | < 0.1 | Dose-dependent effect | 0.05 | 64 µg/mL | 8 to 256 | 128 µg/mL | 8 to 256 | 4 µg/mL | 32 µg/mL | < 0.1 | 0.5 µg/mL | fold change (FC) (Pseudomonas aeruginosa [21]): 8 to 256; fold change (FC) (Enterobacter cloacae [22]): 4 to 256; fractional inhibitory concentration index (FICI) (Pseudomonas aeruginosa [23]): 0.02; MIC (Enterobacter cloacae [24]): 8 µg/mL; Activity (Pseudomonas aeruginosa [25]): Active; fractional inhibitory concentration index (FICI) [26]: > 1.5; MIC (Pseudomonas aeruginosa [27]): 64 µg/mL
